# From PubChem
# An excerpt weighted towards active compounds, which were near 6.4% of everything screened.
# HIV Rev-RRE inh: HIV-1 Rev-RRE binding inhibitors, primary screen, biochemical, FRET, protein-RNA interaction | AID 704, 2007 | inhibition, % at 8 µM | 97,000 tested, 0.79% active | Rev peptide-RRE RNA binding;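 active = inhibition above the screen-wide mean plus 3 SD, cut at about 35% in these data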;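 note: 0% = median DMSO wells and 100% = median Neomycin B control wells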
#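 Test system: Cy5-tagged RRE RNA duplex with fluorescein-tagged Rev peptide | Read-out: % inhibition of FRET ratio versus controls | Probe or stimulus: Labelled Rev peptide | Incubation: 5 min RNA-compound premix plus 15 min binding step, 25 °C | Technique: FRET fluorescence readout | Benchmarks: DMSO low control, neomycin B high control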
# PostGolgi ctrl: growth inhibition of yeast control strain, primary screen, counter-screen for post-Golgi transport modulator project; efflux-deficient yeast background strain, growth absorbance A615, 16 h; inhibition, % at 10 µM; 98,000 tested, 5% active
# PLK1 PBD inh: Plk1 polo box domain binding inhibitors, primary screen, biochemical, fluorescence polarization | 97,000 tested, 0.13% active | AID 693, 2007 | Plk1 PBD phosphopeptide binding | inhibition, %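 (tested at about 20 µM)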; in the data active = inhibition above about 34%, passing the limit was not always enough
# PostGolgi yeast: phenotypic screen on post-Golgi transport, primary screen; post-Golgi transport phenotypic cell assay; inhibition, % at 10 µM; 98,000 tested, 0.9% active;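 note: yeast cells grown in 1536-well plates; yeast grown about 18 h at 30C before absorbance read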
# EphB4 antag: EphB4-ephrin-B2 interaction antagonists, primary screen, biochemical, TNYL-RAW peptide probe, fluorescence polarization. 97,000 tested, 0.15% active. Ephrin type-B receptor 4 (Homo sapiens), P54760. inhibition, % at 7 µM. EphB4 LBD / TNYL-RAW-Alexa532 peptide;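 active = inhibition above the screen-wide mean inhibition plus 3 SD, cut at about 15% in these data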;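 note: 0% = DMSO wells and 100% = excess unlabeled TNYL-RAW peptide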
# Target sequence (P54760 whole entry, looked up, the tested form may be a part): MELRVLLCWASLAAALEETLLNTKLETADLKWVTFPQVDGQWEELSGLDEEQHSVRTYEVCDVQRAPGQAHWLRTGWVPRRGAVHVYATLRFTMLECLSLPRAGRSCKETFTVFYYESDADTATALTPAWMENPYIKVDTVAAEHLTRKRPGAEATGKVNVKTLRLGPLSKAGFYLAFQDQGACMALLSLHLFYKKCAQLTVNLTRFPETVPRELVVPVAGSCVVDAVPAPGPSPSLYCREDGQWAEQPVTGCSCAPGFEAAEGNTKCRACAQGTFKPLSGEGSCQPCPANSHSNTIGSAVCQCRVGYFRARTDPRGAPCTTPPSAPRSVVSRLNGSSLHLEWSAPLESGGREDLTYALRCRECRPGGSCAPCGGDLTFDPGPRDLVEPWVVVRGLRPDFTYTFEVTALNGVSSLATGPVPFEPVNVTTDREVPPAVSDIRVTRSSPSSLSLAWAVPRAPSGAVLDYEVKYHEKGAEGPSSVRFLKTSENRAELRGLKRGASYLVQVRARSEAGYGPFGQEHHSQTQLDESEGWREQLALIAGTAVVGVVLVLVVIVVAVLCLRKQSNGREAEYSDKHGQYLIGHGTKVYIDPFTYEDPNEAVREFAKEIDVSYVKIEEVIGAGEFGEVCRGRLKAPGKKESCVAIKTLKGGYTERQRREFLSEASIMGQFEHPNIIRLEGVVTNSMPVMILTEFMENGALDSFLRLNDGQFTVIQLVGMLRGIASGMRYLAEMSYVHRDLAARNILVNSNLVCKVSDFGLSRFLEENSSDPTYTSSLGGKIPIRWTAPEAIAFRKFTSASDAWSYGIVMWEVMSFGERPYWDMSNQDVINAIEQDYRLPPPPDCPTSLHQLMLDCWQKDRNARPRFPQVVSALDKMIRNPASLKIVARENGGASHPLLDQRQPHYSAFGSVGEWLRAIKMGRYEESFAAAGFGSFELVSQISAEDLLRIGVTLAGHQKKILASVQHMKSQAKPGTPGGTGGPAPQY
# PLK1 kinase inh: human PLK1 kinase inhibitors, primary screen, biochemical, TR-FRET; inhibition, % at 10 µM; recombinant PLK1 kinase, TR-FRET peptide phosphorylation; 97,000 tested, 0.53% active; AID 619, 2007;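 active = inhibition of 50% or more in the single-concentration screen; inactive = inhibition below 50%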;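 note: 0% = DMSO max control and 100% = H-89 dihydrochloride min control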
# Starred values were filed as active, the others as inactive; / = no result shown; [ ] = dose if it differs, or a comment. Cut-off read from the data, not from the text of the source, unless noted: active = inhibition above about 30%; inactive = the rest.
SMILES,HIV Rev-RRE inh,PostGolgi ctrl,PLK1 PBD inh,PostGolgi yeast,EphB4 antag,PLK1 kinase inh
CCOc1cc(C2C(C#N)=C(N)OC(C)=C2C(C)=O)cc(Br)c1O (centres undefined),50*,-1,-36,-7,0,-8
Cc1ccc(SCCCn2cnc3ccccc3c2=O)cc1,7,26,-12,3,-5,-5
CCCCCCCCCOC(=O)C[n+]1csc(CCO)c1C,7,64*,-38,14,-3,-18
O=C(CCSc1ccccc1)Nc1nc2c(s1)CCCC2,9,19,1,4,4,-8
CN1CCN(CC(O)COc2ccc(OCC(O)CN3CCN(C)CC3)cc2)CC1 (centres undefined),7,/,-14,/,6,-18
Cn1c(CSCc2ccc(Cl)cc2)nnc1SCC(=O)Nc1nccs1,3,/,-4,/,3,13
O=C(O)CCCC(=O)Nc1ccc(C(=O)NCc2cccnc2)cc1,12,36*,2,-15,-3,-15
N#Cc1c(NC(=O)CSc2nnc(-c3ccncc3)n2CC2CCCO2)sc2c1CCCC2 (centres undefined),-1,25,5,13,-10,-8
CCC(=O)c1ccc(N2CCN(C(=O)COc3ccc(F)cc3)CC2)c(F)c1,13,31*,3,-10,-5,8
O=C(Nc1ccccc1N1CCCCC1)c1ccco1,11,33*,5,2,5,-6
O=S(=O)(c1ccccc1)N1N=C(c2cccs2)CC1c1ccc(Br)cc1 (centres undefined),6,26,9,-2,3,-9
CC(=O)c1ccc(OCC(O)CN2CCN(Cc3ccccc3)CC2)cc1 (centres undefined),0,4,0,-5,0,65*
COc1ccc(-n2c(SCC(=O)Nc3nccs3)nc3c(c2=O)SC(C)C3)cc1 (centres undefined),/,-5,/,-5,/,/
COc1ccc(-c2cc(-c3c(O)c(OC)c4occc4c3OC)[nH]n2)cc1,9,56*,-15,16,-7,-4
COc1ccc(C(=O)Nc2ccc(S(=O)(=O)N3CCc4ccccc43)cc2)cc1,4,/,-5,/,-1,-11
Cc1ccc(C(=O)c2cc3ccccc3o2)cc1,11,3,-8,0,4,7
COCCOC(=O)C1=C(C)NC(=O)NC1c1c(F)cccc1Cl (centres undefined),7,1,-3,12,3,-3
Cc1ccc(-c2nn(-c3ccccc3)cc2C2SCC(=O)N2Cc2ccccc2)o1 (centres undefined),/,58*,/,2,/,/
CCc1oc2c(C)c(O)ccc2c(=O)c1-c1ccc2ccccc2n1,4,11,-3,-3,1,-10
COc1cc(/C=C2\SC(=S)N(Nc3ncc(C(F)(F)F)cc3Cl)C2=O)ccc1O,25,13,-162,8,-24,-12
CCCn1c(CNc2ccc(Br)cc2)nc2ccccc21,22,71*,11,-4,4,-1
CCCc1nc(-c2cc3ccc(C)cc3[nH]c2=O)no1,1,0,-14,2,-3,-3
Cc1ccc(-c2nc3ccccc3s2)cc1S(=O)(=O)N1CCOCC1,-4,34*,-5,-7,0,0
CC(=O)c1c(C(C)=O)c(C)n(NC(=O)c2ccc(Cl)cc2)c1C,3,23,11,31*,2,-4
Cc1cc(C)c(S(=O)(=O)Nc2ccc(OCC(=O)O)cc2)c(C)c1,6,41*,18,6,-1,-4
SMILES,HIV Rev-RRE inh,PostGolgi ctrl,PLK1 PBD inh,PostGolgi yeast,EphB4 antag,PLK1 kinase inh
O=C(Nc1ncc(Cc2ccccc2)s1)c1cccs1,12,25,5,-8,2,-10
COc1cccc(/C=C2/CN(C)CC3=C2OC(N)=C(C#N)C3c2cccc(OC)c2)c1 (centres undefined),55*,6,-10,9,7,-6
C/C(N)=C(/C#N)C(=O)COC(=O)CCC1CCCC1,0,1,-5,-7,5,0
CCCNC(=O)c1ccccc1NC(=O)c1ccc(CSc2ccccc2)cc1,14,80*,-29,12,4,-14
Cc1ccc2nc(/C(C#N)=C\c3ccc(N4CCOCC4)o3)[nH]c2c1,135*[fluorescence artefact?],/,-229,/,-23,-34
CCc1cccc(CC)c1NC(=O)C1SC(=Nc2ccccc2C)C(c2nc3ccccc3s2)=C1N (centres undefined),8,11,-17,-8,4,-14
N#Cc1c2c(c(NCc3ccco3)n3c1nc1ccccc13)CCC2,20,4,-9,-2,5,-3
O=C(C#Cc1ccccc1)c1ccc([N+](=O)[O-])cc1,2,36*,2,11,-4,-2
O=C(COc1ccc2ccccc2c1)Nc1ccc(S(=O)(=O)N2CCCCCC2)cc1,0,/,13,/,0,-8
O=S(=O)(N1CCCCC1)N1CCN(c2ccccc2F)CC1,2,-3,-18,15,-6,-33
Cc1nn2c(c1-c1ccc(Cl)cc1)N=C(c1ccco1)CC2c1ccccc1 (centres undefined),19,35*,-11,23,-2,-20
Cc1[nH]nc2c1C(c1ccc(F)cc1)C(C#N)=C(N)O2 (centres undefined),3,7,8,1,8,57*
CC(=O)C(=[N+]=[N-])C(=O)NCc1ccccc1,4,-1,40,2,3,-6
N#Cc1c(NC(=O)CSc2nnc(-c3ccccc3O)n2-c2ccccc2)sc2c1CCCC2,9,40*,-11,24,-9,-14
Cc1ccc(-c2nnn(CC(=O)Nc3ccccc3-c3ccccc3)n2)c(-n2cnnn2)c1,7,10,-11,-14,-4,-3
O=C(O)c1ccccc1C1=Nc2ccc(O)cc2Oc2cc(O)ccc21,78*,5,50*,-5,-4,4
CCOC(=O)C1=C(N)OC2=C(C(=O)CC(C)(C)C2)C1c1cccs1 (centres undefined),1,/,2,/,-4,-17
Cc1cc(C(=O)CSc2nc3ccccc3o2)c(C)n1C1CC1,1,23,16,3,-5,-6
Cc1ccc(-c2nc3cccnc3o2)cc1NC(=O)COc1ccc(C(C)(C)C)cc1,2,42*,2,5,82*[fluorescence artefact?],-1
O=C(c1ccco1)N1CCN(C(c2ccccc2)c2nnnn2C2CCCC2)CC1 (centres undefined),7,/,-8,/,2,1
O=c1c(-c2nnc(SCc3ccc(Cl)cc3Cl)o2)cccn1Cc1ccccc1,1,66*,-7,-1,7,-9
Cn1c(N2CCOCC2)nc2c1c(=O)n(Cc1ccc(Cl)c(Cl)c1)c(=O)n2C,14,40*,-16,-10,1,17
